Bioassay records (PubChem)
Calb FLC: affects C. albicans growth with fluconazole; hit rate 0.57% among 300,000; growth inhibition, % (test concentration not listed); C. albicans CaCi-2 (fluconazole-resistant clinical isolate) + fluconazole, Alamar Blue growth, 48 h;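 active means growth inhibition above about 58% in most replicates, limit read from the data, passing the limit was not always enough; inconclusive means exactly half the replicates above a set limit; inactive means most replicates below a set limit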;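 further: all wells also contain fluconazole at 8 µg/ml as a sub-toxic cotreatment; 0% = median of DMSO wells and 100% = median of geldanamycin control wells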
HIF act: HIF pathway transcriptional activation; U2OS HRE-luciferase reporter, luminescence; normalized: DMSO 0%, desferrioxamine 100%; activation, % at 7.5 µM (by protocol); hit rate 0.32% among 300,000;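 active means mean activation of at least 10% of the iron chelator positive control signal, with at least half of replicates also reaching 10%; inconclusive means mean and replicate majority disagree about reaching 10%; inactive means mean and most replicates under 10%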
Beta apoptosis: blocks beta cell apoptosis. INS-1E cytokine-induced death, ATP luminescence, 48 h; percent of positive-control rescue, neutral wells zero. protection from apoptosis, % (concentration not given with the values). hit rate 0.8% among 300,000. AID 435005;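 active means Every replicate reaches about 75%, or at least half do and their mean reaches it too, limit read from the data; inconclusive means At least half of replicates reach the limit but their mean does not; inactive means Under half of replicates reach the limit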;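 further: 0% = cytokine-treated negative control wells and 100% = positive control rescue; higher means more ATP so stronger rescue from cytokine killing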
PolyA inhibitor: inhibitors of polyadenylation in S. cerevisiae; S. cerevisiae SKY197-pL101 polyadenylation reporter, beta-gal luminescence; efflux-impaired pdr1/pdr3 knockout yeast; score 100 = 6 SD above DMSO; activity score, % at 12 µM; hit rate 0.02% among 300,000;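 active means lowest replicate activity score at least 50, where 100 means six control SD above control mean; inconclusive means lowest score under 50 but half or more replicates reach 50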;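 further: yeast exposed to compound for 9 h at 30 °C; higher score means more reporter readthrough which indicates perturbed polyadenylation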
T cruzi repl: blocks replication of Trypanosoma cruzi; T. cruzi beta-gal in NIH3T3, luminescence, 90 h; inhibition, % (test concentration not listed); hit rate 1.4% among 300,000; AID 1885;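 active means mean inhibition across valid replicates above about 55%, limit read from the data; inconclusive means mean below that limit but half or more replicates reach it; inactive means mean below it, under half of replicates reach it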;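 further: signal also drops with host cell toxicity which is not excluded here; 0% = plate median of DMSO wells and 100% = zero luminescence signal; higher percent means less beta-gal luminescence so fewer parasites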
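System – NIH/3T3 host cells with β-galactosidase reporter T. cruzi · Doses – single 50 nL compound addition per well in DMSO · Reagent – 5000 T. cruzi trypomastigotes/well · Medium – Low-serum DMEM with 2% FBS · Timing – ≥90 h infection period, 3 h prior cell attachment · Evaluation – parasite load inhibition, % · Technique – GalScreen luminescence, 60 min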
CSC inhib: blocks cancer stem cells; hit rate 1.1% among 300,000; cancer stem cell-like cells viability, luminescence; AID 2717; inhibition, % at 7.5 µM; in the data active means inhibition above about 75%; inconclusive means no clear call, values can overlap the other calls; tested in HMLE shEcad cells
* marks the source's active call; other numbers are inactive results; u = inconclusive; x = no result given. Only some compounds are listed: those with a hit (about 3.1% of all), similar ones and a draw of the others.

SMILES | Calb FLC | HIF act | Beta apoptosis | PolyA inhibitor | T cruzi repl | CSC inhib
COc1ccc(-c2ncc(CN3CCN(CCC(C)C)C(CCO)C3)cn2)cc1 (stereo not drawn) | -5 | 1 | 1 | -10 | 61* | -4
COc1ccc(Nc2nc(NC(C)(C)C)nc(N3CCOCC3)n2)c(OC)c1 | -11 | 0 | -4 | -20 | 59* | -1
O=C(CN1C(=O)c2ccccc2C1=O)Nc1ccccc1 | -3 | -1 | -1 | 4 | -6 | 34
COc1ccc2c(c1)C=C(CN1CCN(C3CCCC3)C(CCO)C1)CO2 (stereo not drawn) | 6 | -1 | -2 | 4 | 58* | 64
COc1cc2c(cc1OC)CN(C(=O)CSc1ccccc1C)CC2 | x | x | -11 | x | x | -15
Oc1ccc(COCc2ccccc2)c2cccnc12 | 1 | 6 | 99* | -18 | 47 | 73
CCn1c2ccccc2c(=O)c2ccccc21 | 34 | 0 | -2 | -10 | 14 | 3
NC(=O)C1CCN(C(=O)/C(=C/c2ccccc2)NC(=O)c2ccccc2)CC1 | -2 | -9 | x | -7 | -2 | x
CCCC(=O)OCCNc1cc(Sc2nccn2C)c2nonc2c1[N+](=O)[O-] | 14 | 0 | -3 | -6 | 61* | 50
O=C(CN1CCN(CC(=O)Nc2ccccc2Cl)CC1)Nc1ccc(F)c(F)c1 | 0 | -3 | x | -3 | 11 | -1
CCOC(=O)C1=CC[C@H]2c3c(c4ccccc4n3C)C(=O)C1N2C | x | x | 4 | x | x | -5
Cc1ccc(CNC(=O)CNS(=O)(=O)c2ccc3c(c2)C(C)(C)C(=O)N3C)cc1 | -2 | 0 | 1 | 7 | 0 | -7
CC1CCN(Cc2c(C(=O)N/N=C/c3cc(Br)ccc3O)nnn2-c2nonc2N)CC1 | 82* | 53* | 90* | -9 | 59* | x
CCOc1cc(/C=N/NC(=O)c2cccnc2)ccc1OCc1ccc(C(=O)OC)o1 | 12 | 14* | 4 | -8 | 0 | -2
NNc1nc(-c2ccccc2Cl)nc2sc3c(c12)CCCC3 | -1 | 2 | 29 | -31 | 51 | 76*
C(=N\Nc1ccccc1)/c1ccc(N2CCOCC2)cc1 | u | 2 | -11 | -16 | 18 | 39
Cc1ccc(C(=O)NC(=S)/C=C2\N(C)c3ccccc3C2(C)C)cc1 | 39 | 1 | 94* | -5 | 44 | 11
O=C(CSc1oc(-c2cccs2)nc1S(=O)(=O)c1ccccc1)NC1CCCCC1 | -20 | 0 | -12 | -24 | 60* | x
O=C(CCc1ccc(Oc2cc([N+](=O)[O-])cc([N+](=O)[O-])c2)cc1)N1CCCCCC1 | -9 | 0 | 10 | -62 | 68* | 96*
COc1ccccc1C(=O)NNC(=S)NC(=O)c1cc(OC)c(OC)c(OC)c1 | 105* | 2 | 40 | -9 | 60* | -2
Cc1c(C)c(C)c2[nH]c(-c3ccc4c(c3)OCO4)nc2c1C | -13 | 1 | x | 35 | 58* | x
O=C(COC(=O)/C=C/C(=O)OCC(=O)NC12CC3CC(CC(C3)C1)C2)NC12CC3CC(CC(C3)C1)C2 | -3 | -5 | -19 | -9 | -10 | 15
CC(C)C[C@H](NC(=O)c1nc[nH]c1C(=O)NC(c1ccccc1)c1ccccc1)C(=O)OC(C)(C)C | -6 | -2 | 36 | -12 | 53 | 97*
COc1ccc(CN(C)C(=O)COC(=O)c2c(-c3ccccc3Cl)noc2C)cc1 | 7 | 0 | -1 | -2 | 5 | x
CC(C)CC1Nc2ncnc(N3CCN(c4ccccn4)CC3)c2N(Cc2ccc(Cl)cc2)C1=O (stereo not drawn) | x | x | -11 | x | x | 22
SMILES | Calb FLC | HIF act | Beta apoptosis | PolyA inhibitor | T cruzi repl | CSC inhib
COc1ccc(NC(=O)C(=O)NNC(=O)C(C)Oc2ccc(Cl)cc2Cl)cc1 (stereo not drawn) | 21 | 0 | -7 | 8 | -12 | x
CCN(CC)c1ccc(C=O)c(OC)c1 | 17 | 0 | -9 | 13 | -1 | -1
CCn1cc(C(=O)OCC(=O)Nc2c(C)n(C)n(-c3ccccc3)c2=O)c(=O)c2ccc(C)nc21 | 3 | 0 | -1 | 11 | -5 | 4
Cc1ccc(C(=O)N/N=C\c2ccc(-c3ccc([N+](=O)[O-])cc3)o2)cn1 | -7 | 1 | -10 | -7 | 11 | 1
CCN(CC)CCCN(C(=O)c1ccco1)c1nc(-c2ccc(Cl)cc2)cs1 | -36 | 1 | 17 | -2 | 59* | 7
COc1ccccc1NS(=O)(=O)c1cccc(NC(=O)NCCCl)c1 | -2 | 0 | -2 | 10 | -2 | -5
CN1CCN(c2nc(-c3ccc(Cl)cc3)nc3ccccc23)CC1 | 18 | 1 | x | -1 | 42 | x
O=C(Nc1cccc(C(F)(F)F)c1)c1cccnc1 | 117* | 0 | -2 | x | -12 | -2
CCOC(=O)c1c(-c2ccccc2)oc2ccc(OCC(O)CN(C)C)cc12 (stereo not drawn) | 94* | u | x | -3 | 33 | 23
CC(=O)Oc1c(I)cc(I)cc1C(=O)Nc1ccc(Cl)cc1 | 8 | 1 | 106* | -23 | -13 | 108*
CC[N+](C)(CC)CCOC(=O)C(O)(c1ccccc1)C1CCCCC1 (stereo not drawn) | x | 0 | 1 | 1 | 4 | -2
N=c1c2c(ncn1Cc1ccco1)Oc1cc(O)ccc1C2c1ccccc1 (stereo not drawn) | -8 | 0 | 2 | 4 | 5 | 9
Oc1c(Br)cc(/C=N/Nc2ccc(Cl)nn2)cc1Br | 41 | 0 | 3 | -8 | 5 | -2
O=C(CN1CCc2cc3c(cc2C1)OCCCO3)Nc1c(F)cccc1F | 8 | -1 | 1 | 22 | 6 | 7
CN(C)c1ncc(CN2CCC(CO)(CCCc3ccccc3)CC2)s1 | -4 | 1 | -6 | 7 | 56* | -1
COCCCN1C(=O)C(=O)/C(=C(/O)c2ccc(OCC(C)C)cc2C)C1c1cccnc1 (stereo not drawn) | 106* | x | 3 | -6 | -6 | -7
COc1ccc(NC(=O)N(C)C[C@H]2Oc3ccc(NS(=O)(=O)c4ccc(OC)cc4)cc3C(=O)N([C@H](C)CO)C[C@@H]2C)cc1 | x | x | 1 | x | x | -5
COc1ccc(C(=O)NNC(=O)Cc2ccc(-c3ccccc3)cc2)cc1OC | 7 | 0 | -5 | -4 | 16 | -3
CCC[n+]1c2ccccc2cc2ccccc21 | 94* | 2 | 32 | -2 | 61* | 6
O=C(Nc1ccccc1C(=O)O)c1cc(S(=O)(=O)N2CCCCC2)c(Cl)cc1Cl | -4 | 1 | -5 | -9 | 58* | -7
COc1ccc(C(=O)c2ccc3oc(-c4ccc(OC)cc4)c(C#CCCO)c3c2)cc1 | -4 | -1 | 4 | -12 | 39 | 0
